One data set relates to MCF7. Kind of data set: Antiproliferative activity against human MCF7 cells expressing estrogen receptor after 48 hrs by MTT assay. The data set is classed as functional, cell-based. Particulars: MCF7, 48 h. Summed up: (§1)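 Cells seeded at 1×10^4/well in DMEM with 10% FBS for 24 h at 37 °C, then exposed to compounds for 48 h. MTT (5 mg/mL) added for 4 h. Formazan dissolved in DMSO and absorbance read at 540 nm. Routine culture used DMEM with 10% FBS, 5% CO2, reduced to 2% FBS for growth inhibition.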

The next data set has as its system MDA-MB-231. Nature of the data set: Antiproliferative activity against estrogen receptor-deficient human MDA-MB-231 cells […] after 48 hrs by MTT assay. The class given is functional, cell-based. Particulars: MDA-MB-231, 48 h. Summed up:
as §1

In data set [1] the test system is Ishikawa. Kind of data set: Antiproliferative activity against human Ishikawa cells expressing estrogen receptor at 50 uM after 48 hrs by MTT assay. The data set is classed as functional, cell-based. (In general: Tetrazolium dyes change colour on reduction, which living cells bring about.)
Data set [2] relates to HEK293. Kind of data set: Antiproliferative activity against human HEK293 cells at 50 uM after 48 hrs by MTT assay. Particulars: hek293, 48 h. The data set is classed as cell-based.
For data set [3], the species on record is Rattus norvegicus. Kind of data set: Displacement of [3H]-estradiol from estrogen receptor in rat uteri after 18 hrs by scintillation counting relative to 17beta-estradiol. The procedure, abridged:
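Cytosol from uteri of immature 20–21-day-old rats, in TEA buffer pH 7.4 (10 mM Tris, 1.5 mM EDTA, 0.02% azide). Incubated in triplicate with fixed 3H-estradiol ± competitor (DMF ≤5% final) for 18 h at 4 °C. Free ligand removed with dextran-coated charcoal (15 min, 800g 10 min), then supernatant counted. RBA taken at 50% inhibition from the bound-versus-log concentration plot.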
On the technique in general: In a radioligand displacement assay an active substance lowers the binding of a labelled ligand.

The test system of data set [4] is Rattus norvegicus. Kind of data set: Estrogenic activity in Sprague-Dawley rat assessed as increase in uterine weight administered as po daily once for 3 days relative to control. The class given is functional. The arrangement: concentration or dose not given beside the values. Summed up: (§2)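 Immature female Sprague-Dawley rats given oral dosing once daily for 3 days on days 28–30 of age. Antiestrogenic arm co-dosed ethynylestradiol 0.02 mg/kg in 10% ethanol-water. Autopsy 24 h after last dose (day 31). Uterus excised, blotted and weighed, with vaginal opening and cornification also scored. Inhibition computed as (E − T)×100/E versus ethynylestradiol alone. Estrogenic gain expressed as percent increase over vehicle control.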

The subject of data set [5] is Rattus norvegicus. Kind of data set: Antiestrogenic activity in Sprague-Dawley rat assessed as inhibition of uterine weight gain administered as po daily once for 3 days relative to 17alpha-ethynylestradiol. The class given is functional. Summed up:
as §2

The subject of data set [6] is Rattus norvegicus. Nature of the data set: Antiimplantation activity in Sprague-Dawley albino rat at 20 mg/kg, po after 10 days. The data set is classed as functional. Summed up: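 Sperm-positive adult Sprague-Dawley females (180–220 g) mated with proven-fertile males. Compounds given orally as a gum acacia suspension on days 1–5 post-coitum, 5–7 animals per group. Vehicle-only group served as control.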

Data set [7] deals with Bone. Nature of the data set: Antiosteoporotic activity in Sprague-Dawley rat [45Ca] pre-labeled bone assessed as inhibition of PTH-induced bone resorption after 96 hrs.
Data set [8] relates to Bone. Kind of data set: Antiosteoporotic activity in Sprague-Dawley rat [45Ca] pre-labeled bone assessed as inhibition of PTH-induced bone resorption after 96 hrs relative to control.
Data set [9] deals with Ishikawa. Nature of the data set: Antiproliferative activity against human Ishikawa cells expressing estrogen receptor after 48 hrs by MTT assay. The data set is classed as functional, cell-based. The procedure, abridged: as §1
Data set [10] deals with Bone marrow cell. Nature of the data set: Osteoclastogenesis activity in BALB/c mouse bone marrow cells assessed as inhibition of MCSF-induced RANK gene expression at 1 uM after 7 days by RT-PCR analysis. The class given is functional, cell-based. The procedure, abridged: (§3)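 Bone marrow from long bones of 4–6-week-old Balb/c mice, plated overnight in α-MEM with 10% FBS and M-CSF. Nonadherent cells then cultured with RANKL 50 ng/ml and M-CSF 10 ng/ml plus test agent 1 µM, medium changed every 2 d for 7 d. TRAP and RANK mRNA measured by qPCR after Trizol RNA extraction, expressed as fold change over vehicle.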

In data set [11] the test system is Bone marrow cell. Kind of data set: Osteoclastogenesis activity in BALB/c mouse bone marrow cells assessed as inhibition of RANK-induced RANK gene expression at 1 uM after 7 days by RT-PCR analysis. The class given is functional, cell-based. The procedure, abridged:
as §3

In data set [12] the test system is Bone marrow cell. Nature of the data set: Osteoclastogenesis activity in BALB/c mouse bone marrow cells assessed as inhibition of MCSF-induced TRAP gene expression at 1 uM after 7 days by RT-PCR analysis. The class given is functional, cell-based. The procedure, abridged: as §3
Data set [13] relates to Bone marrow cell. Nature of the data set: Osteoclastogenesis activity in BALB/c mouse bone marrow cells assessed as inhibition of RANK-induced TRAP gene expression at 1 uM after 7 days by RT-PCR analysis. The data set is classed as functional, cell-based. Summed up:
as §3

For data set [14], the system named is HEK293. Kind of data set: Antiproliferative activity against human HEK293 cells after 48 hrs by MTT assay. The class given is cell-based. Particulars: HEK293, 48 h. Summed up:
as §1

The structures appear in SMILES notation. The source made the active and inactive calls. The rule behind the calls is not given here.

Consider `Cc1ccc(SC(CC(=O)c2ccc(OCCN(C)C)cc2)c2ccccc2)cc1` (stereo not given), for which the IC50 (usually the concentration needed to halve the response being measured) in the data set on MCF7 is greater than 50 µM; with MDA-MB-231, 28 µM. For the same molecule, the result in the data set on Ishikawa [1] and in the data set with Rattus norvegicus [6] was inactive. Further, the Activity result with HEK293 [2] is on record as “Non-toxic”; in the data set with Rattus norvegicus [4], 76%. For the same molecule, the RBA in the data set listed under Rattus norvegicus [3] is 0.245%. Besides, the figures for the “inhibition (INH)” value in the data set with Rattus norvegicus [5] and in the data set with Bone [8] were 8% and 15.5%, respectively. The T/C in the data set on Bone [7] stood at 0.845.

With `CN(C)CCOc1ccc(C(=O)CC(Sc2ccccc2)c2ccccc2)cc1` (stereo not given), the IC50 with MCF7 is greater than 50 µM; with Ishikawa [9] it was 20 µM; in the data set on MDA-MB-231, 27 µM. The results for the Activity result with HEK293 [2] and in the data set with Rattus norvegicus [4] were “Non-toxic” and 174%, respectively. The same molecule displayed an RBA in the data set listed under Rattus norvegicus [3] of 0.157%. Besides, the “inhibition (INH)” value in the data set with Rattus norvegicus [5] turned out to be 12%; with Bone [8] it was 13.7%. The result with Rattus norvegicus [6] was inactive. For the same molecule, in the data set on Bone [7], the T/C came out at 0.863.

With `O=C(CC(Sc1ccccc1)c1ccccc1)c1ccccc1` (stereo not given), the inhibition result in the data set on Bone marrow cell [10], in the data set on Bone marrow cell [11], with Bone marrow cell [12] and in the data set on Bone marrow cell [13] was “Active” each time. For the same molecule, the results for the IC50 with MCF7, in the data set with Ishikawa [9] and with MDA-MB-231 were 24 µM, 20 µM and 57 µM, respectively. The molecule further came in with an RBA in the data set listed under Rattus norvegicus [3] of 1.25%. In addition, the Activity with Rattus norvegicus [4] is listed as 185%. Also, the “inhibition (INH)” value came to 16% with Rattus norvegicus [5] and 43.8% in the data set with Bone [8]. The result with Rattus norvegicus [6] was inactive. Also, the T/C in the data set on Bone [7] is 0.562.

As to `COc1ccc(C(=O)CC(Sc2ccccc2)c2ccc(OC)cc2)cc1` (stereo not given), the inhibition result in the data set on Bone marrow cell [10], in the data set with Bone marrow cell [11], with Bone marrow cell [12] and with Bone marrow cell [13] was “Active” throughout. Also, the 50% inhibitory concentration (IC50) with MCF7 was 17 µM; with Ishikawa [9], 16 µM; in the data set with MDA-MB-231 it was 31 µM; in the data set on HEK293 [14], 38.2 µM. Moreover, the RBA in the data set listed under Rattus norvegicus [3] was determined as 2.21%. For the same molecule, in the data set with Rattus norvegicus [4], the Activity came out at 187%. The “inhibition (INH)” value with Rattus norvegicus [5] came out at 16%; in the data set with Bone [8], 39%. The outcome in the data set with Rattus norvegicus [6] was inactive. The T/C in the data set with Bone [7] turned out to be 0.61.

For `CCSC(CC(=O)c1ccc(OCCN2CCCCC2)cc1)c1ccccc1` (stereo not given), the half-maximal inhibitory concentration (IC50) in the data set on MCF7 was determined as 32.8 µM; in the data set with Ishikawa [9], 28.5 µM; in the data set on MDA-MB-231 it was 40.2 µM. Besides, the Activity entry with HEK293 [2] was “Non-toxic”; in the data set on Rattus norvegicus [4], 134%. This molecule also registered an RBA in the data set listed under Rattus norvegicus [3] of 0.175%. The “inhibition (INH)” value in the data set on Rattus norvegicus [5] is 7%; in the data set with Bone [8], 5.5%. Moreover, the outcome with Rattus norvegicus [6] was inactive. The T/C in the data set with Bone [7] is on record as 0.947.

`COc1ccc(C(CC(=O)c2ccccc2)Sc2ccccc2)cc1` (stereo not given): the inhibition result in the data set with Bone marrow cell [10], in the data set with Bone marrow cell [11], with Bone marrow cell [12] and with Bone marrow cell [13] was “Active” each time. Also, the figures for the IC50 in the data set on MCF7, in the data set on Ishikawa [9] and with MDA-MB-231 were 21 µM, 26 µM and 34 µM, respectively. The RBA in the data set filed under Rattus norvegicus [3] was determined as 2.67%. Besides, in the data set on Rattus norvegicus [4], the Activity is given as 192%. In addition, the results for the “inhibition (INH)” value in the data set on Rattus norvegicus [5] and in the data set on Bone [8] were 18% and 21.6%, respectively. In the data set on Rattus norvegicus [6], the result was inactive. For the same molecule, in the data set on Bone [7], the T/C is recorded as 0.784.
